Compound activity deposited in PubChem by Johns Hopkins Ion Channel Center.
Compounds with a hit are over-represented: about 3.5% of the library has one in this group of screens.
MrgX1 antagonist – human MrgX1 receptor antagonism, primary screen | 310,000 compounds, 1.3% hits | AID 588676 | B-score at 10 µM | MRGX1-HEK293 calcium flux, Fluo-4, BAM8-22 antagonism; hits give low values | Q96LB2;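 active means calcium-response B-score plate-corrected more than 3 library SD below zero, starting fluorescence within 5 deviations, no agonist response on first addition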;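 further: peak minus trough fluorescence over baseline after final BAM8-22 challenge near maximal dose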
Target sequence (Q96LB2 whole entry, looked up): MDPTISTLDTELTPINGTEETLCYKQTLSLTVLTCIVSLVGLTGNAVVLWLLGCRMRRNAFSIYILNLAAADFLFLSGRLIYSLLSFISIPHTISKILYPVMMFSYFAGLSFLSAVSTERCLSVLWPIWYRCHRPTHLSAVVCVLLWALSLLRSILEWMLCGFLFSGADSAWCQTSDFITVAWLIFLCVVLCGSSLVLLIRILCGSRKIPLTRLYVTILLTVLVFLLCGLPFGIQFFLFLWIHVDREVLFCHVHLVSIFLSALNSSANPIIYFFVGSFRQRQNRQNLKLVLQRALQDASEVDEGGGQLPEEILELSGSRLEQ
RGS4 block – inhibitors of human RGS4; P49798; B-score at 10 µM; 310,000 compounds, 0.45% hits; AID 463165; HEK293 M3R/RGS4 inducible, Fluo-4 calcium flux; hits give high values; triggered by carbachol at its EC20;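 active means B-score, a plate-corrected calcium signal, over three deviations above library mean, with baseline fluorescence within five deviations of library mean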;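 further: RGS4 expression induced by doxycycline in cells with stable M3 receptor; B-score is computed from the integrated fluorescence ratio over baseline after carbachol; higher B-score means a larger calcium signal and so more RGS4 inhibition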
Target sequence (P49798 whole entry, looked up): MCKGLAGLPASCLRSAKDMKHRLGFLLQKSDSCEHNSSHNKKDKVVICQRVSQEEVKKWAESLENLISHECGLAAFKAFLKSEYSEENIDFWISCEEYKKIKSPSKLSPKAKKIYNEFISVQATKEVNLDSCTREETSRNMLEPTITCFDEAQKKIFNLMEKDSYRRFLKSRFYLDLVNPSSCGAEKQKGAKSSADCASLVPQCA
MrgX1 PAM – human MrgX1 positive allosteric modulation, primary screen. Q96LB2. AID 588675. MrgX1-HEK293, Fluo-4 calcium flux, FDSS; hits give high values. 310,000 compounds, 0.63% hits. B-score at 10 µM;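 active means plate-corrected calcium response at least 3 library SD above typical, normal starting fluorescence, not activating the receptor alone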;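 further: compound read alongside a low EC10 to EC30 dose of BAM8-22 agonist; peak minus trough fluorescence over baseline measured at the second addition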
RGS4 act – RGS4 potentiation or activation; HEK293 M3R/inducible RGS4, carbachol calcium flux Fluo4; hits give low values; B-score at 10 µM; 310,000 compounds, 0.92% hits;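 active means B-score of the integrated calcium signal more than 4 SD below the library mean, with starting fluorescence not abnormally high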;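 further: negative B-score means reduced calcium response which marks RGS4 activation or potentiation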
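Assay system: Inducible-RGS4 HEK293 cells carrying M3 receptor | Schedule: Compound preincubation 20 min at room temperature before agonist | Signal: Kinetic calcium fluorescence imaging with Fluo4-AM dye, 2 µM | Read-out basis: B score from integrated fluorescence ratio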
MrgX1 ag – activates human MrgX1 receptor signaling. B-score at 10 µM. 310,000 compounds, 0.44% hits. Q96LB2. MrgX1-HEK293 cells, Fluo-4 calcium fluorescence, agonist mode; hits give high values;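 active means calcium response B-score plate-corrected fluorescence ratio at least 3 library SD, with starting fluorescence B-score inside 5 SD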
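Material – MrgX1-expressing HEK293 cells · Input – 15,000 cells seeded per well · Dosing – compound as first of three additions · Times – overnight seeding, then 1 h dark dye loading · Measured by – kinetic Fluo-4 NW fluorescence of intracellular calcium · Read-out – B-scored fluorescence response ratio · Benchmarks – positive and negative control wells on each plate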
Starred values were filed as active, the others as inactive; i = inactive; x = no result given.

SMILES | MrgX1 antagonist | RGS4 block | MrgX1 PAM | RGS4 act | MrgX1 ag
COc1ccc(CN2C(=O)c3ccccc3C(/C=N/OCc3ccc(Cl)cc3)C2=O)cc1 (configuration not stated) | i | i | i | i | 38*
Cc1ccc(/C=C2/Sc3ccccc3N(CC(=O)NCC3CCCO3)C2=O)cc1 (configuration not stated) | i | i | i | -7.4* | i
CC(=O)Nc1ccc(S(=O)(=O)Nc2cc(-c3ccccc3)nn2C)cc1 | i | i | i | i | i
O=c1c(-c2nc3ccccc3o2)c2oc3ccccc3n2c2ccccc12 | x | i | x | -9.6* | x
Cc1nc(-c2ccc(NC(=O)C3CC3)cc2)cs1 | i | i | i | i | i
Cc1ccccc1OCCNc1cc(N2CCNCC2)ccc1[N+](=O)[O-] | i | 5.1* | i | i | 27*
O=C(NC1CCCN(Cc2ccc(Cl)cc2)C1)c1ccnc(Cl)c1 (configuration not stated) | i | i | i | i | i
Cc1ccc(N2C(=O)C3NN=C(C(=O)OCc4ccccc4)C3C2=O)cc1 (configuration not stated) | i | i | i | i | i
O=C(/C=C/c1ccc(N2CCC(c3ccccc3)=N2)cc1)c1ccccc1 | i | i | i | -7.9* | i
CCN1CCN(C(=O)C(C)Nc2ccc(OC)cc2OC)CC1 (configuration not stated) | i | i | i | i | i
CC(=O)/C(=N\Nc1ccccc1)Sc1cccc2cccnc12 | -4.7* | i | i | i | i
O=C(O)c1cc2c([nH]c1=O)CCCC2 | i | i | i | i | i
COc1cc(C(=O)COC(=O)c2cc([N+](=O)[O-])ccc2N2CCOCC2)ccc1OC(F)F | -6.2* | i | i | i | i
CCN(c1ccccc1)S(=O)(=O)c1ccc(Cl)c(C(=O)OCC(=O)c2[nH]c(C)c(C(C)=O)c2C)c1 | i | i | i | -7.2* | i
C#CCOCCOCCOCCNc1nc(N2CCN(C(=O)CCCCCCCCCCNC(=O)[C@H](CCCCN)n3cc(C)nn3)CC2)nc(N2CCN(C(=O)CCCCCCCCCCNC(=O)[C@H](CCCN=C(N)N)n3cc(C[C@@H](C)CC)nn3)CC2)n1 | i | x | i | x | 104*
COc1ccccc1CNC(=O)CC12CC3CC(CC(Br)(C3)C1)C2 | i | i | i | i | i
COc1ccc(-c2nc3ccccc3nc2-c2ccc(OC)cc2)cc1 | i | i | i | -7* | i
CCOC(=O)C1=C(CSc2nc(C)ccc2C#N)OC(N)=C(C#N)C1c1cccc(OC)c1OC (configuration not stated) | i | i | i | i | i
O=C(Nc1ccc(Cl)c(Cl)c1)c1cccnc1 | i | i | i | i | i
COc1ccc(N(CC(=O)NCc2ccc(C)cc2)S(=O)(=O)c2c(C)[nH]c(=O)[nH]c2=O)cc1 | i | i | i | i | i
O=C(CCN1CCC(c2ccc(Cl)s2)=N1)c1ccc(Cl)s1 | -4.9* | i | i | i | i
Cn1cc([N+](=O)[O-])c(C(=O)NNC(=O)c2ccc([N+](=O)[O-])cc2)n1 | -5.4* | i | i | i | i
CCc1nnc(NC(=O)CCC(=O)N2CCC(Cc3ccccc3)CC2)s1 | i | i | i | i | i
CCN(CC)CCN(Cc1cc2cc3c(cc2[nH]c1=O)OCO3)C(=S)NCCCOC | i | i | i | i | i
O=C1CCCC(O)=C1N=Nc1ccc2c(c1)OCO2 | -5* | i | i | i | i
SMILES | MrgX1 antagonist | RGS4 block | MrgX1 PAM | RGS4 act | MrgX1 ag
COc1ccc(/C=N/NS(=O)(=O)c2ccc(F)cc2)cc1COc1cc(F)ccc1[N+](=O)[O-] | i | i | i | i | i
Cc1ccc(C(=O)COC(=O)c2cn3ccccc3n2)cc1 | i | i | i | i | i
Cc1ccc(CNC(=S)NC2CCCCC2)cc1 | i | i | i | i | i
COc1ccc(C(=O)C2CCCN(C(=O)c3noc4c3CCCC4)C2)c(C)c1 (configuration not stated) | i | i | i | i | i
C=C(C)C(=O)N1CC2(CC(c3cccc(NC(=O)/C(C)=C\C)c3)=NO2)C[C@H]1C(N)=O (some centres not stated) | -4.8* | i | i | i | i
O=C(/C=C/c1cccs1)NC(=S)NNC(=O)Cc1cccs1 | i | i | i | i | 48*
CC(C)CS(=O)(=O)C1=NN2C(=N)/C(=C\c3ccc(OC(=O)c4ccco4)cc3)C(=O)N=C2S1 | i | i | i | i | 29*
O=C(NN1C(=O)C2C3C=CC(C3)C2C1=O)c1ccncc1 (configuration not stated) | i | i | i | i | i
Cc1ncsc1CCC(=O)N1CCCC(Nc2ccc(C(C)C)cc2)C1 (configuration not stated) | -6.6* | i | i | i | i
Oc1ccc(N=Nc2cccc(Cl)c2)cc1C=Nc1ccc(N2CCOCC2)cc1 | x | 8.7* | x | i | x
COc1ccc(CCNC(=O)C(=O)NCc2cccs2)cc1OC | i | i | i | i | i
O=C(/C=C/c1cccc(Br)c1)NCC1CCCCC1 | -7* | i | i | i | i
CCC(=O)N1CCc2cc(S(=O)(=O)CCC(=O)N3CCN(c4ccc(F)cc4)CC3)ccc21 | i | i | i | i | i
CN(Cc1ccccc1F)c1nc(-c2cccnc2)nc2ccccc12 | i | i | i | -14* | i
O=C(CN1CCCCC1)N1N=C(c2cccs2)CC1c1cccs1 (configuration not stated) | i | i | i | -8* | i
CN1CCCN(C(=O)c2cccc3ccccc23)CC1 | i | i | i | i | i
COc1ccc(CN(C(=O)CSc2nnc(-c3ccccc3F)o2)c2ccc(F)cc2)cc1 | i | i | i | -7.8* | i
O=C(N/N=C/c1ccc(N2CCOCC2)cc1)c1ccccc1OCCOc1ccccc1 | i | i | i | -7.1* | i
Cc1ccc(S(=O)(=O)Oc2ccccc2/C=C2/SC(=O)NC2=O)cc1 | i | i | i | i | 27*
O=C(CN1CCN(c2ccc(F)cc2)CC1)Nc1ccccc1[N+](=O)[O-] | i | i | i | i | i
Cc1cnc(C(=O)Nc2ccc(OC(F)(F)F)cc2)cn1 | i | i | i | i | i
